Experimental data reported in publication PMC2862791 (Journal of controlled release : official journal of the …, 2010).

Assays:
3T3-L1 cells [1] = assay: Cellular uptake and intracellular localization by confocal microscopy; type: cell-based; details: 6-FAM-tagged ASO, 24 h; for cellular uptake, control group: non-differentiated control (Con) cells
Outline: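 Control or normoxic-differentiated 3T3-L1 cells were detached at day 4 after induction and re-seeded on chambered coverglass at 70% confluency. After about 20 h, cells were given 6-FAM (3′)-labelled ASO conjugate, or equivalent ASO or ionic complex, for 24 h without serum deprivation. After a PBS wash, live cells were imaged by laser-scanning confocal microscopy (water immersion ×60, 37 °C, 5% CO2).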

3T3-L1 cells [2] = assay: Cell cytotoxicity; type: cell-based; details: MTT, 24 h
Outline: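 3T3-L1 cells were differentiated under hypoxia (100 μM CoCl2 in differentiation medium, refreshed every 2 days) and treated for 24 h at 37 °C with the test compound, at 1.5 μg/μl ASO equivalent. MTT (5 mg/ml in complete DMEM) was then added for 5 h. Formazan was dissolved in DMSO and absorbance read. Viability (%) = OD(sample)/OD(control) × 100.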

Q: How did the “cellular uptake, control group” value (3T3-L1 cells [1]) turn out when “MMO: PS modified mismatch-HIF1α-oligonucleotide, 5’-GTGATCCCCTGCTCTTGCCGT-3’ (GTGATCCCCTGCTCTTGCCGT; all phosphorothioate, sugars by position and methylation of C not given here) [reference compound]” was run?
A: Its value is “unable to internalize into cells”.

Q: How did the “cellular uptake, differentiation group under normoxia” value (3T3-L1 cells [1]; differentiation under normoxia (D)) turn out when “ASO: PS modified antisense-HIF1α-oligonucleotide, 5’-ACAACGCGGGCACCGATTCGCCATG-3’ (antisense ACAACGCGGGCACCGATTCGCCATG; all phosphorothioate, sugars by position and methylation of C not given here)” was run?
A: The value was “unable to internalize into cells”.

Q: What about the “cellular uptake, control group” value (3T3-L1 cells [1]) of the same substance?
A: Its value is “unable to internalize into cells”.

Q: What about the “cell viability under hypoxia compared to that of control” value (3T3-L1 cells [2]; differentiation under hypoxia, 1.5 μg/μl ASO) of the same substance?
A: Its value is “statistically indistinguishable”.

Q: And the “concentration showing significant cell toxicity” value (3T3-L1 cells [2]; non-differentiated control 3T3-L1 cells, AS-L containing 0-10 μg/μl of ASO)?
A: The value was at least 2 µg/µL.
